According to ChEMBL document CHEMBL2169785, “Inhibition of Acyl-CoA: cholesterol acyltransferase (ACAT), overexpression of cholesterol transporter gene, and protection of amyloid β (Aβ) oligomers-induced neuronal cell death by tricyclic pyrone molecules” (J Med Chem, 2012):
Calls of active or inactive are those of the source. No cut-off for these calls is given here.

Legend:
[1] = Neuroprotective activity in […] human MC65 cells assessed as protection against APP-induced cell death by MTT assay; assay type: functional, cell-based
Summary of the method: (§1)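 MC65 neuroblastoma cells carrying a tetracycline-repressible SβC gene (APP C99 fragment); induction causes intraneuronal Aβ oligomer accumulation and cell death after three days. Viability read by MTT. EC50 (median effective concentration for protection) and TD50 (median toxic concentration) derived; TI = TD50/EC50. Triplicate experiments, standard errors calculated.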

[2] = Therapeutic index, ratio of TD50 for human MC65 cells to EC50 for […] human MC65 cells; assay type: cell-based; details: read-out: TI; summary of the method: as §1
[3] = Cytotoxicity against human MC65 cells by MTT assay; assay type: cell-based; details: read-out: TD50 (the source's name); summary of the method: as §1
Huh-7 = assay: Induction of ABCA1 mRNA expression in human HuH7 cells after 24 hrs; assay type: functional, cell-based; details: Huh-7, 24 h
Summary of the method: (§2)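 Cells (MC65 or Huh-7) incubated 24 h with compound or mock medium. ABCA1 gene expression measured with a Gene Expression Assay and compared with mock-treated cells to derive EC50.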

[4] = Induction of ABCA1 mRNA expression in human MC65 cells after 24 hrs; assay type: functional, cell-based; details: MC65, 24 h; summary of the method: as §2
ACAT = assay: Therapeutic index, ratio of TD50 for human MC65 cells to IC50 for ACAT activity in human MC65 cells; assay type: cell-based; details: read-out: TI
[5] = target: T1, Sterol O-acyltransferase 1 (Homo sapiens, UniProt P35610); assay: Inhibition of ACAT activity in human MC65 cells using NBD-cholesterol staining after 24 hrs by fluorescence assay
T1 sequence (P35610 whole entry): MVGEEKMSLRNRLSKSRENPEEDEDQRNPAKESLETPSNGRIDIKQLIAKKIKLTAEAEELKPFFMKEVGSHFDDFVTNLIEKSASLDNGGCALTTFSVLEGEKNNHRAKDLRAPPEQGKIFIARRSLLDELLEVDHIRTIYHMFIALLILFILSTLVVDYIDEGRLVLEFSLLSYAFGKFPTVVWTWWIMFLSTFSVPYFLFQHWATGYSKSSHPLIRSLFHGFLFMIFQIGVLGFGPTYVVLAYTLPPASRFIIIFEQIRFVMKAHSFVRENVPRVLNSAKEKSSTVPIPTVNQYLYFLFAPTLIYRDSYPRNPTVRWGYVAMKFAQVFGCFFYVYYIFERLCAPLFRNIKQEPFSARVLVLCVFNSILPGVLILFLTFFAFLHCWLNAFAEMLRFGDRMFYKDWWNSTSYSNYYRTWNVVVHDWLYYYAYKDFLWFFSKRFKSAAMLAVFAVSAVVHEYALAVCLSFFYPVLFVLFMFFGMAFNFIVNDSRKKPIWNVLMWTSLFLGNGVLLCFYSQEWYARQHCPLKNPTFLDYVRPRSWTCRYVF

MC65 = assay: Neuroprotective activity in tetracycline-deprived human MC65 cells assessed as protection against APP-induced cell death up to 50 uM by MTT assay

COc1ccc(CNCC(C)[C@H]2CCC3=Cc4c(cc(C)oc4=O)O[C@H]3C2)c2ccccc12 (stereo not given in full) gave an EC50 [1] of 0.621 µM, a selectivity ratio [2] of 24.6 and a CC50 [3] of 15.3 µM.
Cc1cc2c(c(=O)o1)C=C1CC[C@H](C(C)CNC(=O)c3ccccc3O)C[C@@H]1O2 (stereo not given in full) showed an EC50 [1] of 6.25 µM, a selectivity ratio [2] of 1.07 and a CC50 [3] of 6.69 µM.
For Cc1cc2c(c(=O)o1)C=C1CC[C@H](C(C)CNCc3cccc(O)c3)C[C@@H]1O2 (stereo not given in full), the EC50 [1] was 4.66 µM, the selectivity ratio [2] was over 10.7 and the CC50 [3] was over 50 µM.
Work on Cc1cc2c(c(=O)o1)C=C1CC[C@H](C(C)Cn3cnc(N)c4ncnc3-4)C[C@@H]1O2 (stereo not given in full) yielded an EC50 [1] of 0.12 µM, an EC50 (Huh-7) of 0.6 µM and an EC50 [4] of 0.9 µM. The selectivity ratio (ACAT) was 33, the selectivity ratio [2] was 325 and the CC50 [3] was 39 µM. It also gave an IC50 [5] of 1.2 µM.
With CCCCCCCCCCC(C)(C)C(=O)Nc1c(OC)cc(OC)cc1OC the Activity (MC65) was “inactive”.
In the case of Cc1cc2c(c(=O)o1)C=C1CC[C@H](C(C)CNCc3ccc4c(c3)OCO4)C[C@@H]1O2 (mixture of isomers), the EC50 [1] is reported as 1.18 µM, the selectivity ratio [2] is reported as over 42.4 and the CC50 [3] is reported as over 50 µM.
For COc1cc(CNCC(C)[C@H]2CCC3=Cc4c(cc(C)oc4=O)O[C@H]3C2)cc(OC)c1O (mixture of isomers), the EC50 [1] was 1.26 µM, the selectivity ratio [2] was over 39.7 and the CC50 [3] was over 50 µM.
Cc1cc2c(c(=O)o1)C=C1CC[C@H](C(C)CNCc3ccc(O)c4ccccc34)C[C@@H]1O2 (mixture of isomers) gave an EC50 [1] of 0.145 µM, an EC50 (Huh-7) of 0.6 µM and an EC50 [4] of 1.3 µM. For the same compound, the CC50 [3] was 13.7 µM.
With Cc1cc2c(c(=O)o1)C=C1CC[C@H](C(C)CNCc3c(O)ccc4ccccc34)C[C@@H]1O2 (mixture of isomers) the EC50 [1] was 0.198 µM, the selectivity ratio [2] was 133 and the CC50 [3] was 26.4 µM.
Cc1cc2c(c(=O)o1)C=C1CC[C@H](C(C)CNCc3cc(O)cc4ccccc34)C[C@@H]1O2 (mixture of isomers) gave an EC50 [1] of 0.586 µM, a selectivity ratio [2] of 31.1 and a CC50 [3] of 18.2 µM.
Cc1cc2c(c(=O)o1)C=C1CC[C@H](C(C)CNCc3ccc4cc(O)ccc4c3)C[C@@H]1O2 (mixture of isomers) showed an EC50 [1] of 0.459 µM, a selectivity ratio [2] of 52.5 and a CC50 [3] of 24.1 µM.
CC(=O)Oc1ccccc1C(=O)NCC(C)[C@H]1CCC2=Cc3c(cc(C)oc3=O)O[C@H]2C1 (mixture of isomers) gave an EC50 [1] of over 50 µM and a CC50 [3] of 8.35 µM.
Work on Cc1cc2c(c(=O)o1)C=C1CC[C@H](C(C)CNCc3ccccc3)C[C@@H]1O2 (mixture of isomers) yielded an EC50 [1] of 3.24 µM, a selectivity ratio [2] of 11.5 and a CC50 [3] of 37.3 µM.
Cc1cc2c(c(=O)o1)C=C1CC[C@H](C(C)CNCc3ccc(O)cc3)C[C@@H]1O2 (mixture of isomers) gave an EC50 [1] of 0.07 µM, an EC50 (Huh-7) of 0.6 µM and an EC50 [4] of 1.1 µM. For the same compound, the CC50 [3] was 37 µM.
Cc1cc2c(c(=O)o1)C=C1CC[C@H](C(C)CNCc3ccc(OCCO)cc3)C[C@@H]1O2 (mixture of isomers) gave an EC50 [1] of 24.5 µM, a selectivity ratio [2] of over 2.04 and a CC50 [3] of over 50 µM.
Work on Cc1cc2c(c(=O)o1)C=C1CC[C@H](C(C)CNCc3ccc(CO)cc3)C[C@@H]1O2 (mixture of isomers) yielded an EC50 [1] of 0.101 µM, an EC50 [4] of 2.5 µM and a selectivity ratio (ACAT) of over 36. For the same compound, the selectivity ratio [2] was over 495, the CC50 [3] was over 50 µM and the IC50 [5] was 1.4 µM.
Cc1cc2c(c(=O)o1)C=C1CC[C@H](C(C)CNCc3ccc(C=O)cc3)C[C@@H]1O2 (mixture of isomers) gave an EC50 [1] of 6.41 µM, a selectivity ratio [2] of 6.15 and a CC50 [3] of 39.4 µM.
In the case of COC(=O)c1ccc(CNCC(C)[C@H]2CCC3=Cc4c(cc(C)oc4=O)O[C@H]3C2)cc1 (mixture of isomers), the EC50 [1] is reported as 0.769 µM, the selectivity ratio [2] is reported as over 65 and the CC50 [3] is reported as over 50 µM.
Cc1cc2c(c(=O)o1)C=C1CC[C@H](C(C)CNCc3ccc(Cl)cc3)C[C@@H]1O2 (mixture of isomers) showed an EC50 [1] of 2.79 µM, a selectivity ratio [2] of 17.2 and a CC50 [3] of 48 µM.
Cc1cc2c(c(=O)o1)C=C1CC[C@H](C(C)CNCc3ccc(C#N)cc3)C[C@@H]1O2 (mixture of isomers) showed an EC50 [1] of over 50 µM and a CC50 [3] of over 50 µM.
Cc1cc2c(c(=O)o1)C=C1CC[C@H](C(C)CNCc3ccc(N(C)C)cc3)C[C@@H]1O2 (mixture of isomers) gave an EC50 [1] of 4.36 µM, a selectivity ratio [2] of 8.76 and a CC50 [3] of 38.2 µM.
Cc1cc2c(c(=O)o1)C=C1CC[C@H](C(C)CNCc3ccccc3O)C[C@@H]1O2 (mixture of isomers) showed an EC50 [1] of 2.44 µM, a selectivity ratio [2] of 12.6 and a CC50 [3] of 30.7 µM.
With COc1cc(CNCC(C)[C@H]2CCC3=Cc4c(cc(C)oc4=O)O[C@H]3C2)ccc1O (mixture of isomers) the EC50 [1] was 0.242 µM, the selectivity ratio [2] was 109 and the CC50 [3] was 26.3 µM.
For Cc1cc2c(c(=O)o1)C=C1CC[C@H](C(C)CNCc3ccc(O)c([N+](=O)[O-])c3)C[C@@H]1O2 (mixture of isomers), the EC50 [1] was 3.85 µM, the selectivity ratio [2] was over 13 and the CC50 [3] was over 50 µM.
Work on Cc1cc2c(c(=O)o1)C=C1CC[C@H](C(C)CNCc3ccc(O)c(Br)c3)C[C@@H]1O2 (mixture of isomers) yielded an EC50 [1] of 0.639 µM, a selectivity ratio [2] of over 78.2 and a CC50 [3] of over 50 µM.
With Cc1cc2c(c(=O)o1)C=C1CC[C@H](C(C)CNCc3ccc(O)c(F)c3)C[C@@H]1O2 (mixture of isomers) the EC50 [1] was 0.067 µM, the EC50 [4] was 2.2 µM and the selectivity ratio (ACAT) was over 28. For the same compound, the selectivity ratio [2] was over 746, the CC50 [3] was over 50 µM and the IC50 [5] was 1.8 µM.
Work on COc1ccc(CNCC(C)[C@H]2CCC3=Cc4c(cc(C)oc4=O)O[C@H]3C2)cc1O (mixture of isomers) yielded an EC50 [1] of 1.56 µM, a selectivity ratio [2] of over 32.1 and a CC50 [3] of over 50 µM.
With Cc1cc2c(c(=O)o1)C=C1CC[C@H](C(C)CNCc3ccc(OCc4ccccc4)c(OCc4ccccc4)c3)C[C@@H]1O2 (mixture of isomers) the EC50 [1] was 0.662 µM, the selectivity ratio [2] was 14.2 and the CC50 [3] was 9.38 µM.
COc1ccc(CNCC(C)[C@H]2CCC3=Cc4c(cc(C)oc4=O)O[C@H]3C2)cc1 (single isomer, unassigned) gave an EC50 [1] of 2.77 µM, a selectivity ratio [2] of over 18.1 and a CC50 [3] of over 50 µM.
